Measurements: ChEMBL document CHEMBL1152358, “Aminoparthenolides as novel anti-leukemic agents: Discovery of the NF-kappaB inhibitor, DMAPT (LC-1)” (Bioorg Med Chem Lett, 2009)

Tests used:
[1] = Antileukemic activity against acute myeloid leukemia cell assessed as cell death; type: functional; conditions: read-out: LD50 (the source's name)
Method in brief: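 Primary AML cells from consenting volunteer donors (one million cells) were cultured in serum-free medium. They were exposed for 24 h, with or without analog, in a dose-response series over 2.5–20 range. Cells were PBS-washed, stained with Annexin-V/7-AAD in HEPES pH 7.4 binding buffer for 15 min in the dark at ambient temperature, then run on a flow cytometer. Viability (Annexin V−/7-AAD−) was normalized to untreated controls, and LD₅₀ was calculated from this series.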

[2] = Aqueous solubility of the compound; type: physicochemical; conditions: buffer
[3] = Antileukemic activity against acute myeloid leukemia cell assessed as cell death at 10 uM; type: functional
Method in brief: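 Probe screen: one million donor-derived primary AML cells in serum-free medium were incubated 24 h with or without analog at a single probe concentration. Cells were PBS-washed, then stained with Annexin-V and 7-AAD in HEPES/NaCl/CaCl₂ buffer pH 7.4 for 15 min, dark, ambient temperature. Flow cytometry followed immediately. Annexin V−/7-AAD− cells were scored viable, normalized to untreated specimens.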

| Structure (SMILES) | CC50 [1] | solubility [2] | Activity [3] |
| --- | --- | --- | --- |
| C=C1C(=O)O[C@@H]2C3O[C@]3(C)CC/C=C(\C)CC[C@@H]12 (some centres not stated) | 1400 nM | 0.169 uM/ml | 84% |
| CCCN(C)C[C@@H]1C(=O)O[C@H]2[C@H]1CC/C(C)=C\CC[C@@]1(C)O[C@@H]21.O=C(O)/C=C/C(=O)O | 3200 nM | – | 95% |
| C/C1=C/CC[C@@]2(C)O[C@H]2[C@H]2OC(=O)[C@@H](CN3CCOCC3)[C@@H]2CC1.O=C(O)/C=C/C(=O)O | 14000 nM | – | 20% |
| C/C1=C/CC[C@@]2(C)O[C@H]2[C@H]2OC(=O)[C@@H](CNN(C)C)[C@@H]2CC1.O=C(O)/C=C/C(=O)O | – | – | 0% |
| C/C1=C/CC[C@@]2(C)O[C@H]2[C@H]2OC(=O)[C@@H](CNCCCN)[C@@H]2CC1.O=C(O)/C=C/C(=O)O | – | – | 0% |
| C/C1=C/CC[C@@]2(C)O[C@H]2[C@H]2OC(=O)[C@@H](CNNC(C)(C)C)[C@@H]2CC1.O=C(O)/C=C/C(=O)O | – | – | 0% |
| C/C1=C/CC[C@@]2(C)O[C@H]2[C@H]2OC(=O)[C@@H](CNC3CC3)[C@@H]2CC1.O=C(O)/C=C/C(=O)O | – | – | 6% |
| CCN(C)C[C@@H]1C(=O)O[C@H]2[C@H]1CC/C(C)=C\CC[C@@]1(C)O[C@@H]21.O=C(O)/C=C/C(=O)O | 2500 nM | – | 80% |
| C/C1=C/CC[C@@]2(C)O[C@H]2[C@H]2OC(=O)[C@@H](CN(C)C(C)C)[C@@H]2CC1.O=C(O)/C=C/C(=O)O | – | – | 78% |
| C/C1=C/CC[C@@]2(C)O[C@H]2[C@H]2OC(=O)[C@@H](CNCCN)[C@@H]2CC1.O=C(O)/C=C/C(=O)O | – | – | 0% |
| CCCCCN(C)C[C@@H]1C(=O)O[C@H]2[C@H]1CC/C(C)=C\CC[C@@]1(C)O[C@@H]21.O=C(O)/C=C/C(=O)O | 4600 nM | – | 46% |
| C/C1=C/CC[C@@]2(C)O[C@H]2[C@H]2OC(=O)[C@@H](CN(C)CCO)[C@@H]2CC1.O=C(O)/C=C/C(=O)O | 1800 nM | – | 86% |
| C/C1=C/CC[C@@]2(C)O[C@H]2[C@H]2OC(=O)[C@@H](CN(C)[C@@H]3[C@@H](O)[C@H](O)[C@@H](CO)O[C@H]3O)[C@@H]2CC1.O=C(O)/C=C/C(=O)O | – | – | 0% |
| C/C1=C/CC[C@@]2(C)O[C@H]2[C@H]2OC(=O)[C@@H](C)[C@@H]2CC1 | – | – | 0% |
| C/C1=C/CC[C@@]2(C)O[C@H]2[C@H]2OC(=O)[C@@H](CN(C3CCCCC3)C3CCCCC3)[C@@H]2CC1.O=C(O)/C=C/C(=O)O | – | – | 12% |
| C[C@@H]1C(=O)O[C@H]2[C@H]1CCC1(C)OC1CC[C@@]1(C)O[C@@H]21 (some centres not stated) | – | – | 0% |
| C/C1=C/CC[C@@]2(C)O[C@H]2[C@H]2OC(=O)[C@@H](CN3CCCCC3)[C@@H]2CC1.O=C(O)/C=C/C(=O)O | 2400 nM | – | 76% |
| C/C1=C/CC[C@@]2(C)O[C@H]2[C@H]2OC(=O)[C@@H](CN3CCCCCCC3)[C@@H]2CC1.O=C(O)/C=C/C(=O)O | – | – | 13% |
| C/C1=C/CC[C@@]2(C)O[C@H]2[C@H]2OC(=O)[C@@H](CN[C@@H]3[C@@H](O)[C@H](O)[C@@H](CO)O[C@H]3O)[C@@H]2CC1.O=C(O)/C=C/C(=O)O | – | – | 0% |

| Structure (SMILES) | CC50 [1] | solubility [2] | Activity [3] |
| --- | --- | --- | --- |
| C/C1=C/CC[C@@]2(C)O[C@H]2[C@H]2OC(=O)[C@@H](CN3CCCCCC3)[C@@H]2CC1.O=C(O)/C=C/C(=O)O | – | – | 15% |
| C/C1=C/CC[C@@]2(C)O[C@H]2[C@H]2OC(=O)[C@@H](CN3CC3)[C@@H]2CC1.O=C(O)/C=C/C(=O)O | – | – | 22% |
| C=C1C(=O)O[C@H]2[C@H]1CC/C(C=O)=C\CC[C@@]1(C)O[C@@H]21 | – | – | 0% |
| C/C1=C/CC[C@@]2(C)O[C@H]2[C@H]2OC(=O)[C@@H](CN3CCC(C)CC3)[C@@H]2CC1.O=C(O)/C=C/C(=O)O | 1600 nM | – | 83% |
| C/C1=C/CC[C@@]2(C)O[C@H]2[C@H]2OC(=O)[C@@H](CN(C(C)C)C(C)C)[C@@H]2CC1.O=C(O)/C=C/C(=O)O | – | – | 20% |
| CNC[C@@H]1C(=O)O[C@H]2[C@H]1CC/C(C)=C\CC[C@@]1(C)O[C@@H]21.O=C(O)/C=C/C(=O)O | 18000 nM | – | 4% |
| C/C1=C/CC[C@@]2(C)O[C@H]2[C@H]2OC(=O)[C@@H](CN(C)C)[C@@H]2CC1.O=C(O)/C=C/C(=O)O | 1700 nM | – | 93% |
| CCNC[C@@H]1C(=O)O[C@H]2[C@H]1CC/C(C)=C\CC[C@@]1(C)O[C@@H]21.O=C(O)/C=C/C(=O)O | 31000 nM | – | 2% |
| C/C1=C/CC[C@@]2(C)O[C@H]2[C@H]2OC(=O)[C@@H](CN(C)C3CCCCC3)[C@@H]2CC1.O=C(O)/C=C/C(=O)O | 15000 nM | – | 0% |
| CCN(CC)C[C@@H]1C(=O)O[C@H]2[C@H]1CC/C(C)=C\CC[C@@]1(C)O[C@@H]21.O=C(O)/C=C/C(=O)O | – | – | 60% |
| C=CCN(CC=C)C[C@@H]1C(=O)O[C@H]2[C@H]1CC/C(C)=C\CC[C@@]1(C)O[C@@H]21.O=C(O)/C=C/C(=O)O | – | – | 0% |
| C#CNC[C@@H]1C(=O)O[C@H]2[C@H]1CC/C(C)=C\CC[C@@]1(C)O[C@@H]21.O=C(O)/C=C/C(=O)O | – | – | 7% |
| CCCN(CCC)C[C@@H]1C(=O)O[C@H]2[C@H]1CC/C(C)=C\CC[C@@]1(C)O[C@@H]21.O=C(O)/C=C/C(=O)O | – | – | 0% |
| C=C1C(=O)O[C@H]2[C@H]1CC/C(CO)=C\CC[C@@]1(C)O[C@@H]21 | – | – | 0% |
| C/C1=C/CC[C@@]2(C)O[C@H]2[C@H]2OC(=O)[C@@H](CN3CCCC3)[C@@H]2CC1.O=C(O)/C=C/C(=O)O | 2700 nM | – | 82% |
| C/C1=C/CC[C@@]2(C)O[C@H]2[C@H]2OC(=O)[C@@H](CNCCO)[C@@H]2CC1.O=C(O)/C=C/C(=O)O | – | – | 0% |
| CCCCN(C)C[C@@H]1C(=O)O[C@H]2[C@H]1CC/C(C)=C\CC[C@@]1(C)O[C@@H]21.O=C(O)/C=C/C(=O)O | 2800 nM | – | 68% |
| C/C1=C/CC[C@@]2(C)O[C@H]2[C@H]2OC(=O)[C@@H](CNCCCO)[C@@H]2CC1.O=C(O)/C=C/C(=O)O | – | – | 0% |
